# Reference: ChEMBL document CHEMBL5724801, “EUbOPEN Chemogenomics Library - Multiplex” (2024)
# Where “and” joins values, the source holds several entries; their conditions need not be identical. Equal values may be shown once.
# Tested on: HEK-293T
# Assay: Multiplex assay against HEK293T
# Assay type: toxicity, cell-based
# Settings: human
# In short: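 Tubulin, mitochondrial-mass and membrane-permeability phenotypes are per cents of healthy-nucleus cells. Cells were gated by CellPathfinder machine learning into Hoechst high-intensity objects or normal cells, normal cells into healthy, pyknosed or fragmented nuclei, and pyknosed cells into mitotic or apoptotic. Before that, live cells stained at seeding with Hoechst33342, BioTracker Green Microtubule Cytoskeleton Dye, MitoTracker Red and Annexin V Alexa Fluor 680 were imaged on a CQ1 microscope at 37°C and 5% CO2 after compound addition.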
# [1] = 12 h, 1 µM, compound concentration 1 uM
# [2] = 12 h, 10 µM, compound concentration 10 uM
# [3] = 24 h, 1 µM, compound concentration 1 uM
# [4] = 24 h, 10 µM, compound concentration 10 uM
# [5] = 48 h, 1 µM, compound concentration 1 uM
# [6] = 48 h, 10 µM, compound concentration 10 uM
smiles,measurement,setting,value
NCCc1cn(S(=O)(=O)c2c(Cl)nc3sccn23)c2ccccc12.O=C(O)C(=O)O,Population Apoptotic (%),[1],37% and 52%
same,Population Fragmented Nuclei (%),[1],5% and 8%
same,Population Healthy Nuclei (%),[1],83% and 78%
same,Population Hoechst High Intensity Objects (%),[1],7% and 8%
same,Population Membrane Permeable-Phenotype (%),[1],0%
same,Population Mitochondria Different-Phenotype (%),[1],53% and 66%
same,Population Mitotic Cells (%),[1],62% and 47%
same,Population Normal (%),[1],92% and 91%
same,Population Pyknosed Nuclei (%),[1],11% and 13%
same,Population Tubulin-Different-Phenotype (%),[1],40% and 34%
same,Total Cell Count,[1],446 and 316
same,Population Apoptotic (%),[2],63% and 64%
same,Population Fragmented Nuclei (%),[2],8%
same,Population Healthy Nuclei (%),[2],49% and 67%
same,Population Hoechst High Intensity Objects (%),[2],22% and 25%
same,Population Membrane Permeable-Phenotype (%),[2],0%
same,Population Mitochondria Different-Phenotype (%),[2],96% and 97%
same,Population Mitotic Cells (%),[2],36% and 35%
same,Population Normal (%),[2],77% and 74%
same,Population Pyknosed Nuclei (%),[2],42% and 23%
same,Population Tubulin-Different-Phenotype (%),[2],88% and 82%
same,Total Cell Count,[2],292 and 209
same,Population Apoptotic (%),[3],33% and 41%
same,Population Fragmented Nuclei (%),[3],9% and 12%
same,Population Healthy Nuclei (%),[3],79% and 78%
same,Population Hoechst High Intensity Objects (%),[3],6% and 4%
same,Population Membrane Permeable-Phenotype (%),[3],1%
same,Population Mitochondria Different-Phenotype (%),[3],28% and 46%
same,Population Mitotic Cells (%),[3],66% and 58%
same,Population Normal (%),[3],93% and 95%
same,Population Pyknosed Nuclei (%),[3],11% and 8%
same,Population Tubulin-Different-Phenotype (%),[3],26% and 19%
same,Total Cell Count,[3],585 and 438
same,Population Apoptotic (%),[4],74% and 75%
same,Population Fragmented Nuclei (%),[4],14%
same,Population Healthy Nuclei (%),[4],37% and 62%
same,Population Hoechst High Intensity Objects (%),[4],34%
same,Population Membrane Permeable-Phenotype (%),[4],2%
same,Population Mitochondria Different-Phenotype (%),[4],83% and 95%
same,Population Mitotic Cells (%),[4],25% and 24%
same,Population Normal (%),[4],65%
same,Population Pyknosed Nuclei (%),[4],48% and 22%
same,Population Tubulin-Different-Phenotype (%),[4],44% and 76%
same,Total Cell Count,[4],310 and 195
same,Population Apoptotic (%),[5],23% and 47%
same,Population Fragmented Nuclei (%),[5],16% and 12%
same,Population Healthy Nuclei (%),[5],77% and 82%
same,Population Hoechst High Intensity Objects (%),[5],3% and 5%
same,Population Membrane Permeable-Phenotype (%),[5],0% and 1%
same,Population Mitochondria Different-Phenotype (%),[5],22% and 23%
same,Population Mitotic Cells (%),[5],76% and 52%
same,Population Normal (%),[5],96% and 94%
same,Population Pyknosed Nuclei (%),[5],6% and 5%
same,Population Tubulin-Different-Phenotype (%),[5],19% and 14%
same,Total Cell Count,[5],972 and 678
same,Population Apoptotic (%),[6],53% and 78%
same,Population Fragmented Nuclei (%),[6],27% and 19%
same,Population Healthy Nuclei (%),[6],24% and 47%
same,Population Hoechst High Intensity Objects (%),[6],62% and 47%
same,Population Membrane Permeable-Phenotype (%),[6],11% and 1%
same,Population Mitochondria Different-Phenotype (%),[6],74% and 75%
same,Population Mitotic Cells (%),[6],46% and 21%
same,Population Normal (%),[6],37% and 52%
same,Population Pyknosed Nuclei (%),[6],47% and 33%
same,Population Tubulin-Different-Phenotype (%),[6],55% and 52%
same,Total Cell Count,[6],294 and 212
Nc1nccc(-c2ccn3c(N)nccc23)n1,Population Apoptotic (%),[1],15.46% and 10.1%
same,Population Fragmented Nuclei (%),[1],3.18% and 4.55%
same,Population Healthy Nuclei (%),[1],68.79% and 31.17%
same,Population Hoechst High Intensity Objects (%),[1],0%
same,Population Membrane Permeable-Phenotype (%),[1],0.42% and 2.08%
same,Population Mitochondria Different-Phenotype (%),[1],32.35% and 27.08%
same,Population Mitotic Cells (%),[1],84.54% and 89.9%
same,Population Normal (%),[1],100%
same,Population Pyknosed Nuclei (%),[1],28.03% and 64.29%
same,Total Cell Count,[1],346 and 154
same,Population Apoptotic (%),[2],15.73% and 12.77%
same,Population Fragmented Nuclei (%),[2],2.41% and 4.48%
same,Population Healthy Nuclei (%),[2],66.9% and 25.37%
same,Population Hoechst High Intensity Objects (%),[2],0.34% and 0%
same,Population Membrane Permeable-Phenotype (%),[2],1.03% and 0%
same,Population Mitochondria Different-Phenotype (%),[2],38.66% and 17.65%
same,Population Mitotic Cells (%),[2],84.27% and 87.23%
same,Population Normal (%),[2],99.66% and 100%
same,Population Pyknosed Nuclei (%),[2],30.69% and 70.15%
same,Total Cell Count,[2],291 and 134
same,Population Apoptotic (%),[3],20.19% and 15.91%
same,Population Fragmented Nuclei (%),[3],1.49% and 2.84%
same,Population Healthy Nuclei (%),[3],76.43% and 34.75%
same,Population Hoechst High Intensity Objects (%),[3],0% and 2.08%
same,Population Membrane Permeable-Phenotype (%),[3],1.11% and 4.08%
same,Population Mitochondria Different-Phenotype (%),[3],17.78% and 20.41%
same,Population Mitotic Cells (%),[3],79.81% and 84.09%
same,Population Normal (%),[3],100% and 97.92%
same,Population Pyknosed Nuclei (%),[3],22.08% and 62.41%
same,Population Tubulin-Different-Phenotype (%),[3],14.44% and 12.24%
same,Population Apoptotic (%),[4],20.31% and 14.47%
same,Population Fragmented Nuclei (%),[4],1.23% and 6.87%
same,Population Healthy Nuclei (%),[4],79.14% and 35.11%
same,Population Hoechst High Intensity Objects (%),[4],0.61% and 0%
same,Population Membrane Permeable-Phenotype (%),[4],0% and 2.17%
same,Population Mitochondria Different-Phenotype (%),[4],20.93% and 19.57%
same,Population Mitotic Cells (%),[4],79.69% and 85.53%
same,Population Normal (%),[4],99.39% and 100%
same,Population Pyknosed Nuclei (%),[4],19.63% and 58.02%
same,Population Tubulin-Different-Phenotype (%),[4],11.63% and 8.7%
same,Total Cell Count,[4],328 and 131
same,Population Apoptotic (%),[5],8% and 18.75%
same,Population Fragmented Nuclei (%),[5],5.17% and 4.03%
same,Population Healthy Nuclei (%),[5],89.44% and 63.76%
same,Population Hoechst High Intensity Objects (%),[5],0.11% and 0.67%
same,Population Membrane Permeable-Phenotype (%),[5],5.66% and 3.16%
same,Population Mitochondria Different-Phenotype (%),[5],18.92% and 21.05%
same,Population Mitotic Cells (%),[5],92% and 81.25%
same,Population Normal (%),[5],99.89% and 99.33%
same,Population Apoptotic (%),[6],20% and 39.39%
same,Population Fragmented Nuclei (%),[6],5.81% and 7.8%
same,Population Healthy Nuclei (%),[6],85.77% and 68.79%
same,Population Hoechst High Intensity Objects (%),[6],0.37% and 1.4%
same,Population Membrane Permeable-Phenotype (%),[6],1.31% and 2.06%
same,Population Mitochondria Different-Phenotype (%),[6],36.24% and 23.71%
same,Population Mitotic Cells (%),[6],80% and 60.61%
same,Population Normal (%),[6],99.63% and 98.6%
same,Population Pyknosed Nuclei (%),[6],8.43% and 23.4%
